Source: ChEMBL document CHEMBL1145793, “Discovery and structure-activity relationships of novel piperidine inhibitors of farnesyltransferase” (J Med Chem, 2003)

Molecular target: Protein farnesyltransferase (Bos taurus, UniProt P29702+P49355)
Test: Inhibition of bovine brain farnesyltransferase (FTase) farnesylation of viral K-Ras
Method in brief: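 Partially purified bovine brain farnesyltransferase, used as a crude dialysate. Substrates were viral K-Ras protein and [3H]farnesyl pyrophosphate. It was calculated by comparing untreated enzyme activity with activity at known inhibitor concentrations.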

IC50 [nM]	Compound
350	O=C1CC(c2cccc(Br)c2)[C@H]([N+](=O)[O-])[C@@H](c2ccc(O)cc2)N1Cc1cccnc1 (stereo in doubt; 1)
8.2	O=[N+]([O-])[C@H]1C(c2ccccc2Br)CCN(Cc2cccnc2)[C@@H]1c1ccc(O)cc1 (mixture of isomers)
46	O=C1CC(c2ccccc2Br)[C@H]([N+](=O)[O-])[C@@H](c2ccc(O)c(O)c2)N1Cc1cccnc1 (mixture of isomers)
75	O=C1CC(c2ccccc2Br)[C@H]([N+](=O)[O-])[C@@H](c2ccc(O)cc2)N1Cc1cccnc1 (single isomer, unassigned; (+))
420	O=C1CC(c2cccc(Br)c2)[C@H]([N+](=O)[O-])[C@@H](c2ccc(O)cc2)N1Cc1cccnc1 (stereo in doubt)
1200	O=C1CC(c2ccccc2Br)[C@H]([N+](=O)[O-])[C@@H](c2ccc(O)c(O)c2)N1Cc1cccnc1 (single isomer, unassigned; (-))
5.8	O=[N+]([O-])[C@H]1C(c2ccccc2Br)CCN(Cc2cccnc2)[C@@H]1c1ccc(O)cc1 (single isomer, unassigned; (+))
> 1200	COc1ccc([C@@H]2[C@@H]([N+](=O)[O-])C(c3ccccc3Br)CC(=O)N2Cc2cccnc2)cc1 (stereo not given in full)
> 3700	O=C1CC(c2ccc(Br)cc2)[C@H]([N+](=O)[O-])[C@@H](c2ccc(O)cc2)N1Cc1cccnc1 (stereo not given in full)
> 1200	O=C1CC(c2ccccc2Br)[C@H]([N+](=O)[O-])[C@@H](c2ccc(O)c(CO)c2)N1Cc1cccnc1 (stereo not given in full)
30	O=C1CC(c2ccccc2Br)[C@H]([N+](=O)[O-])[C@@H](c2ccc(O)c(O)c2)N1Cc1cccnc1 (single isomer, unassigned; (+))
97	Nc1cc([C@@H]2[C@@H]([N+](=O)[O-])C(c3ccccc3Br)CC(=O)N2Cc2cccnc2)ccc1O (stereo not given in full)
950	O=C1CC(c2ccccc2Br)[C@H]([N+](=O)[O-])[C@@H](c2ccc(O)cc2)N1Cc1cccnc1 (single isomer, unassigned; (-))
140	O=C1CC(c2ccccc2Br)[C@H]([N+](=O)[O-])[C@@H](c2ccc(O)cc2)N1Cc1cccnc1 (mixture of isomers)
> 310	O=[N+]([O-])[C@H]1C(c2ccccc2Br)CCN(Cc2cccnc2)[C@@H]1c1ccc(O)cc1 (single isomer, unassigned; (-))

More lines, now with the values behind:

Compound	IC50 [nM]
O=C1CC(c2cccc(Br)c2)[C@H]([N+](=O)[O-])[C@@H](c2ccc(O)cc2)N1Cc1ccc[n+]([O-])c1 (stereo not given in full)	> 3700
Cc1cccc(C2CC(=O)N(Cc3cccnc3)[C@H](c3ccc(O)cc3)[C@H]2[N+](=O)[O-])c1 (stereo not given in full)	410
N[C@H]1C(c2cccc(Br)c2)CC(=O)N(Cc2cccnc2)[C@@H]1c1ccc(O)cc1 (stereo not given in full)	> 3700
O=C1CC(c2cccc(Br)c2)[C@H]([N+](=O)[O-])[C@@H](c2ccc(O)cc2)N1Cc1ccncc1 (stereo not given in full)	> 3700
O=C1CC(c2cccc(Br)c2)[C@H](NO)[C@@H](c2ccc(O)cc2)N1Cc1cccnc1 (stereo not given in full)	> 3700
O=C1CC(c2cccc(Cl)c2)[C@H]([N+](=O)[O-])[C@@H](c2ccc(O)cc2)N1Cc1cccnc1 (stereo not given in full)	320
O=[N+]([O-])[C@H]1C(c2ccccc2Br)C=CN(Cc2cccnc2)[C@@H]1c1ccc(O)c(O)c1 (stereo not given in full)	13
O=[N+]([O-])[C@H]1C(c2ccccc2Br)CCN(Cc2cccnc2)[C@@H]1c1ccc(O)c(O)c1 (single isomer, unassigned; (+))	1.9
O=[N+]([O-])[C@H]1C(c2ccccc2Br)CCN(Cc2cccnc2)[C@@H]1c1ccc(O)c(O)c1 (stereo in doubt; 8-(-))	> 310
O=[N+]([O-])[C@H]1C(c2ccccc2Br)CCN(Cc2cccnc2)[C@@H]1c1ccc(O)c(O)c1 (mixture of isomers)	3.7
